Assay results published in ChEMBL document CHEMBL4007402 (J Med Chem, 2017).

Experiments:
[1] = molecular target: Mast/stem cell growth factor receptor Kit (Homo sapiens) (UniProt P10721); test: Inhibition of recombinant TEL-fused c-KIT (unknown origin) expressed in mouse BAF3 cells assessed as growth inhibition after 72 hrs by CellTiter-Glo or CCK-8 assay; assay type: cell-based
Method in brief: (§1)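 Isogenic murine BaF3 cells transformed with TEL-fused kinases, whose proliferation depends on the fused kinase, were used. Parental BaF3 cells served as the general selectivity counter-screen. The anti-proliferative read-out was reported as GI50.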

[2] = molecular target: Platelet-derived growth factor receptor alpha (Homo sapiens) (UniProt P16234); test: Inhibition of recombinant TEL-fused PDGFR-alpha (unknown origin) expressed in mouse BAF3 cells assessed as growth inhibition after 72 hrs by CellTiter-Glo or CCK-8 assay; assay type: cell-based; method in brief: as §1
[3] = molecular target: Platelet-derived growth factor receptor beta (Homo sapiens) (UniProt P09619); test: Inhibition of recombinant TEL-fused PDGFR-beta (unknown origin) expressed in mouse BAF3 cells assessed as growth inhibition after 72 hrs by CellTiter-Glo or CCK-8 assay; assay type: cell-based; method in brief: as §1
[4] = molecular target: Receptor-type tyrosine-protein kinase FLT3 (Homo sapiens) (UniProt P36888); test: Inhibition of recombinant TEL-fused FLT3 (unknown origin) expressed in mouse BAF3 cells assessed as growth inhibition after 72 hrs by CellTiter-Glo or CCK-8 assay; assay type: cell-based; method in brief: as §1
[5] = molecular target: Epidermal growth factor receptor (Homo sapiens) (UniProt P00533); test: Inhibition of recombinant TEL-fused EGFR (unknown origin) expressed in mouse BAF3 cells assessed as growth inhibition after 72 hrs by CellTiter-Glo or CCK-8 assay; assay type: cell-based; method in brief: as §1
[6] = molecular target: T1, Tyrosine-protein kinase JAK3 (Homo sapiens) (UniProt P52333); test: Inhibition of recombinant TEL-fused JAK3 (unknown origin) expressed in mouse BAF3 cells assessed as growth inhibition after 72 hrs by CellTiter-Glo or CCK-8 assay; assay type: cell-based; method in brief: as §1
T1 sequence (whole entry): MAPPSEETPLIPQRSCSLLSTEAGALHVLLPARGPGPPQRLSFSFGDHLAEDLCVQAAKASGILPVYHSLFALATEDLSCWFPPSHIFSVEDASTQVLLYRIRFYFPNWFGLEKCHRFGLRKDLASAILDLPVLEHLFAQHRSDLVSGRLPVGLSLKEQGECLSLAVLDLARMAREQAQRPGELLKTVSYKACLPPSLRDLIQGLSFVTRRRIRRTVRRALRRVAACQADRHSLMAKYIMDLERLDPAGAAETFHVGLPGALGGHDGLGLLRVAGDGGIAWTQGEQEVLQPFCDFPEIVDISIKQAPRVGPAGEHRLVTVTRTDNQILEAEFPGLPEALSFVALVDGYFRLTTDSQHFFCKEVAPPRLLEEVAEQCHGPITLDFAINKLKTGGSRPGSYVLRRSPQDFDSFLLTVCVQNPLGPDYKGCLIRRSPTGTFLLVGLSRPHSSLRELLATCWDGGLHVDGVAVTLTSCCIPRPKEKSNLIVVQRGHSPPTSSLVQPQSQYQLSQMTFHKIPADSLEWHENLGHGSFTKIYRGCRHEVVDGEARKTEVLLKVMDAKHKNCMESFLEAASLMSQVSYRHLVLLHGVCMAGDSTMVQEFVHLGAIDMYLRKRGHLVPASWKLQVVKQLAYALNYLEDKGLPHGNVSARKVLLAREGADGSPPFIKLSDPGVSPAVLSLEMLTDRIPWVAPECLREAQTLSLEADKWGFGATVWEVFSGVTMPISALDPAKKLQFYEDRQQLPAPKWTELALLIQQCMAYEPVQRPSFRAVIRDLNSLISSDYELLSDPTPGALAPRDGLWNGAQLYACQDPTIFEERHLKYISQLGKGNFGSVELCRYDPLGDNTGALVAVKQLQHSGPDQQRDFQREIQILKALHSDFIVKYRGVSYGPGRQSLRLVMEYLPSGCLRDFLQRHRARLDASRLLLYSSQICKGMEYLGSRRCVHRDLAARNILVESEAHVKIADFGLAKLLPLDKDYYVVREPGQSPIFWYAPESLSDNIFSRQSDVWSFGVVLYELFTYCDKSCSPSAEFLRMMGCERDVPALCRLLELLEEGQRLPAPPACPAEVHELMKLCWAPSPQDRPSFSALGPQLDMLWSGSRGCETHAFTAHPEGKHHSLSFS

[7] = molecular target: Epithelial discoidin domain-containing receptor 1 (Homo sapiens, UniProt Q08345); test: Binding affinity to human DDR1 (565 to 876 amino acid residues) expressed in bacterial expression system assessed as percent control number at 1 uM by KINOMEscan assay
Method in brief: (§2)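 KINOMEscan competition binding panel of 468 kinases, with the compound tested at 1 µM. Binding is expressed as percent of control relative to DMSO.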

[8] = molecular target: T2, Mitogen-activated protein kinase 14 (Homo sapiens, UniProt Q16539); test: Binding affinity to full length human p38alpha (1 to 360 amino acid residues) expressed in bacterial expression system assessed as percent control number at 1 uM by KINOMEscan assay; method in brief: as §2
[9] = molecular target: Tyrosine-protein kinase ABL1 (Homo sapiens) (UniProt P00519); test: Inhibition of human nonphosphorylated ABL1 (229 to 512 amino acid residues) expressed in mammalian expression system assessed as remaining activity at 1 uM by KINOMEscan assay relative to control; method in brief: as §2
[10] = molecular target: T2, Mitogen-activated protein kinase 14; test: Inhibition of full-length recombinant human GST-tagged p38alpha expressed in Escherichia coli by Z'-LYTE assay
PC-3 = test: Growth inhibition of human PC3 cells after 72 hrs by CellTiter-Glo or CCK-8 assay; assay type: functional; settings: PC-3, 72 h
EJ = test: Growth inhibition of human EJ cells after 72 hrs by CellTiter-Glo or CCK-8 assay; assay type: functional
[11] = Growth inhibition of CHL cells after 72 hrs by CellTiter-Glo or CCK-8 assay; assay type: cell-based, Cricetulus griseus; settings: chinese hamster
J82 = test: Growth inhibition of human J82 cells after 72 hrs by CellTiter-Glo or CCK-8 assay; assay type: functional; settings: J82, 72 h
T-24 = test: Growth inhibition of human T24 cells after 72 hrs by CellTiter-Glo or CCK-8 assay; assay type: functional; settings: T-24, 72 h
A498 = test: Growth inhibition of human A498 cells after 72 hrs by CellTiter-Glo or CCK-8 assay; assay type: functional; settings: A498, 72 h
[12] = AUC (0 to t) in Sprague-Dawley rat at 10 mg/kg, po up to 24 hrs; assay type: ADME, organism-based; set-up: time < 24 hr, dose 10 mg/kg, route oral; settings: in vivo
Method in brief: (§3)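 Sprague Dawley rats given a single i.v. dose of 1 mg/kg or an oral dose of 10 mg/kg. Plasma AUC(0-t), AUC(0-∞), MRT(0-t), T1/2, Tmax and Cmax were derived and reported as mean±SD.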

[13] = AUC (0 to infinity) in Sprague-Dawley rat at 1 mg/kg, iv up to 8 hrs; assay type: ADME, organism-based; set-up: dose 1 mg/kg, route intravenous, time infinity; settings: in vivo; method in brief: as §3
[14] = Mean residence time (0 to t) in Sprague-Dawley rat at 1 mg/kg, iv; assay type: ADME, organism-based; settings: in vivo; method in brief: as §3
[15] = Half-life in Sprague-Dawley rat at 1 mg/kg, iv; assay type: ADME, organism-based; settings: in vivo; method in brief: as §3
[16] = Half-life in Sprague-Dawley rat at 10 mg/kg, po; assay type: ADME, organism-based; settings: in vivo; method in brief: as §3
[17] = Cmax in Sprague-Dawley rat at 1 mg/kg, iv up to 8 hrs; assay type: ADME, organism-based; set-up: dose 1 mg/kg, route intravenous; settings: in vivo; method in brief: as §3

T2 sequence (Q16539 whole entry, the tested form may be a part): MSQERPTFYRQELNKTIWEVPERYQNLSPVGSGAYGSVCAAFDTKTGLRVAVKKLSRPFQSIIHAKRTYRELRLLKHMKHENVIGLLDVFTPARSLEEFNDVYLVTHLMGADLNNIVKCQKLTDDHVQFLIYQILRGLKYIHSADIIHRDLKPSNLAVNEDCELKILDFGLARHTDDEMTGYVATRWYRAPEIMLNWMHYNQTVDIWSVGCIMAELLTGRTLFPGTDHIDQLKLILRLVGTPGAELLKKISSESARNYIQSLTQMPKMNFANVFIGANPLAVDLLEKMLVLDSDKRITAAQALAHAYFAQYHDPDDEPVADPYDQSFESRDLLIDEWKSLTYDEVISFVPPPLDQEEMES
Chain of Tyrosine-protein kinase ABL1 (Homo sapiens) (P00519 whole entry, the tested form may be a part): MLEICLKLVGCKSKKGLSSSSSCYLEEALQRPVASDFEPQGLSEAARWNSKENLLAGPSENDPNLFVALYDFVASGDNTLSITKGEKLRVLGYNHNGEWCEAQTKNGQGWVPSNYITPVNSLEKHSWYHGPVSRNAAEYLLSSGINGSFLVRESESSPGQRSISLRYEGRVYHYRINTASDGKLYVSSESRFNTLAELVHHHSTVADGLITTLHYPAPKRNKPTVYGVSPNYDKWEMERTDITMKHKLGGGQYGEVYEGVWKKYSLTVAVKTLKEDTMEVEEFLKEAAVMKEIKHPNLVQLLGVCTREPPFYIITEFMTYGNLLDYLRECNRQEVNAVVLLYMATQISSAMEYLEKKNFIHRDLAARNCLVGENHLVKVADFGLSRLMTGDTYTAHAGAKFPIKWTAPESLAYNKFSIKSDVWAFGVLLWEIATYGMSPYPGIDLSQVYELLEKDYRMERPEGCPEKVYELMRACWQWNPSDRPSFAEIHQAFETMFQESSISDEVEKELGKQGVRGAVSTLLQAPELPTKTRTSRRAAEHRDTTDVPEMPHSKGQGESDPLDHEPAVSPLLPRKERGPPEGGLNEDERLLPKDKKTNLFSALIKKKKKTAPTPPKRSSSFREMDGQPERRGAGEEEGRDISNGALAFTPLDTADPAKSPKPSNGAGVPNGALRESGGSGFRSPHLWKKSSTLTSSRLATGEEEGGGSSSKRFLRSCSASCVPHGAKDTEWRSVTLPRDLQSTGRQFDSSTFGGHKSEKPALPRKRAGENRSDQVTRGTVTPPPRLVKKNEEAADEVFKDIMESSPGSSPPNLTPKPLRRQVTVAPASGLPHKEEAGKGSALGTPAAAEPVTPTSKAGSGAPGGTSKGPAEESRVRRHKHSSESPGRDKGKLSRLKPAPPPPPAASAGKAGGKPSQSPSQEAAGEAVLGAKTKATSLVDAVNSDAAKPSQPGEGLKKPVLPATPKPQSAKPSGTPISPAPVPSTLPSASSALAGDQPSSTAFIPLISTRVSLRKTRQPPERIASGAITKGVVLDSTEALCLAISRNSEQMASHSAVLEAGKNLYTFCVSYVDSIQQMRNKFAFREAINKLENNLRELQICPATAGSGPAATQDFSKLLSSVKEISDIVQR
Chain of Platelet-derived growth factor receptor beta (Homo sapiens) (P09619 whole entry, the tested form may be a part): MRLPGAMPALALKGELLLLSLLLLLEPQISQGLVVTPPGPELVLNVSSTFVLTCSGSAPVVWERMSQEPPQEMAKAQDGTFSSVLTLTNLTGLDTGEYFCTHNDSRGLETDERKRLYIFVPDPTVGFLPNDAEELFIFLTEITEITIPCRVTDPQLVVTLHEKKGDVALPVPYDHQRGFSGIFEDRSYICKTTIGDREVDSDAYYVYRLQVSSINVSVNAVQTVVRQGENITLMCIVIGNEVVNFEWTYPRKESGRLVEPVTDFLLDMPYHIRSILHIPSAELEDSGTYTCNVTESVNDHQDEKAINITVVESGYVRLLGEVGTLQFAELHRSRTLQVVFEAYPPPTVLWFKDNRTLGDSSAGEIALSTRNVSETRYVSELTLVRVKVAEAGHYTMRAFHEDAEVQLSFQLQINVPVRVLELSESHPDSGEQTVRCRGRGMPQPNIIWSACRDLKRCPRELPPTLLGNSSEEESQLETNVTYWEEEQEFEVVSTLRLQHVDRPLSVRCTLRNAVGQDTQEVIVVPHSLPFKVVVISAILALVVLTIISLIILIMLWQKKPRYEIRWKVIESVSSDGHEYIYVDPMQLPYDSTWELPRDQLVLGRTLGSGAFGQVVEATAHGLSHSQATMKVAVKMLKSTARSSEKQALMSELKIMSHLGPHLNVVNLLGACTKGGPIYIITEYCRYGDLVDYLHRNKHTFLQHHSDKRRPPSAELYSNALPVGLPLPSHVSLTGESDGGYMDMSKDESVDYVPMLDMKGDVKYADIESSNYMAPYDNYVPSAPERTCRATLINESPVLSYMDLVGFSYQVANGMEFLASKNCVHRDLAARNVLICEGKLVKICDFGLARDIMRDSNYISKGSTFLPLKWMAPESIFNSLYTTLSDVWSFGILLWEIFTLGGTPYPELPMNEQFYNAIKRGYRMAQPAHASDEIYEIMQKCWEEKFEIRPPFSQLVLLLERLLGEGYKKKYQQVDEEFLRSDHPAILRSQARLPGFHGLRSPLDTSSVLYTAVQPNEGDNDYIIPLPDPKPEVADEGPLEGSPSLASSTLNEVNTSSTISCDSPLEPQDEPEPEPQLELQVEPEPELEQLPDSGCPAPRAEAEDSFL
Chain of Platelet-derived growth factor receptor alpha (Homo sapiens) (P16234 whole entry, the tested form may be a part): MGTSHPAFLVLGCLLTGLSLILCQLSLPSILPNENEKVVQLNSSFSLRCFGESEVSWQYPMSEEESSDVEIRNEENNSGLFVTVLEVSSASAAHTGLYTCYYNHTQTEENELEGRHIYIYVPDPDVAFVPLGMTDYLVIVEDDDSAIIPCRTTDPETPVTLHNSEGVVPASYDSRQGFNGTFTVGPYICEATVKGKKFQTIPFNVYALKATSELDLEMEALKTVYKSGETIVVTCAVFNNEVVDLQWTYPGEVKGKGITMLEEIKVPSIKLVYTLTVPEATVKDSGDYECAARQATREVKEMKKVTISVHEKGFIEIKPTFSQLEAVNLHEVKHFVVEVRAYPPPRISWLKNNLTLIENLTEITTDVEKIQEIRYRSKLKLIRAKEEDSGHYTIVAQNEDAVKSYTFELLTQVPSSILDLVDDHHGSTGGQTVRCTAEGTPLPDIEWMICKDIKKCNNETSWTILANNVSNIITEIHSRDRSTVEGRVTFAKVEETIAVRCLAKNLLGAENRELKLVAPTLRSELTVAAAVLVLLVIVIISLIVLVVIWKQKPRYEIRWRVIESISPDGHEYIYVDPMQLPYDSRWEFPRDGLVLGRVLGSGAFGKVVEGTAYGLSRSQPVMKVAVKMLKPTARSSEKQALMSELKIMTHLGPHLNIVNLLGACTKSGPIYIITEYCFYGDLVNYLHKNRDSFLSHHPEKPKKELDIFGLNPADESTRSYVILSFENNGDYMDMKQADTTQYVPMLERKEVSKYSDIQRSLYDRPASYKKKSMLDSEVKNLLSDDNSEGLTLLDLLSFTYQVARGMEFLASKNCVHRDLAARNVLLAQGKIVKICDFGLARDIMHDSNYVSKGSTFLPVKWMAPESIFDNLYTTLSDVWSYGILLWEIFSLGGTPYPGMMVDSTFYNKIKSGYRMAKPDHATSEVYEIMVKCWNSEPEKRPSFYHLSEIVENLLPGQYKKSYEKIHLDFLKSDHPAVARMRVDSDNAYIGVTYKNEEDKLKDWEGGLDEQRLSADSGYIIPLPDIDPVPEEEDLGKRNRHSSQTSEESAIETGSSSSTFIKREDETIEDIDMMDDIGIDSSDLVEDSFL
Chain of Epithelial discoidin domain-containing receptor 1 (Q08345 whole entry, the tested form may be a part): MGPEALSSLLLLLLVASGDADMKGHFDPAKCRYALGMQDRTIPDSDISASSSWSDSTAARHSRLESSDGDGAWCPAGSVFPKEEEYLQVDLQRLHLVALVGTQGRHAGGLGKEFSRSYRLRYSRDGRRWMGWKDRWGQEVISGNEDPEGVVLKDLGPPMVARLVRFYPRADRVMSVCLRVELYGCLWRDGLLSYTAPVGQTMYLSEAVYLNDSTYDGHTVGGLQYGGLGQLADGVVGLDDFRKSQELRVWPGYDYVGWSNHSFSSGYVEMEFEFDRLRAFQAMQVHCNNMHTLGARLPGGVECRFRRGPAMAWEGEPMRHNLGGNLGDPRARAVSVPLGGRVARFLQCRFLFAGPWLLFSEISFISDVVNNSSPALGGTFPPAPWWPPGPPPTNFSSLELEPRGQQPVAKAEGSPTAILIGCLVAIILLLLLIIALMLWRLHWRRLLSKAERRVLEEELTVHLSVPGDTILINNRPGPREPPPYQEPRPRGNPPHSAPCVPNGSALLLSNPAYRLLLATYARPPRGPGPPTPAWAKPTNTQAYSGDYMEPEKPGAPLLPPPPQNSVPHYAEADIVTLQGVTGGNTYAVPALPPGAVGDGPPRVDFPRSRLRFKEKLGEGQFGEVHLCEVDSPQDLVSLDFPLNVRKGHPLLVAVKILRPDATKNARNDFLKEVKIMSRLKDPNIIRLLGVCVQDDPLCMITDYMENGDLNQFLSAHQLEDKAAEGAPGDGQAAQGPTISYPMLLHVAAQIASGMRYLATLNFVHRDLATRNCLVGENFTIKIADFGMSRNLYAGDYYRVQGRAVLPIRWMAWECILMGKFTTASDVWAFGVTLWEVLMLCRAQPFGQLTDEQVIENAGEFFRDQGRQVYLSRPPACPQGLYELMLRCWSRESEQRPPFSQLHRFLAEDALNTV

C=CC(=O)Nc1cc(Nc2ncc(C(=O)Nc3cc(NC(=O)c4cc(OC)c(OC)c(OC)c4)ccc3C)c(NC)n2)ccc1C
GI50 [1]: 2.01 µM | GI50 [2]: 0.67 µM | GI50 [3]: 0.91 µM | GI50 [4]: > 10 µM | GI50 [5]: > 10 µM | GI50 [6]: > 10 µM | Activity [7]: 0.05% | Activity [8]: 0% | Activity [9]: 0.7% | IC50 [10]: 0.106 µM | GI50 (PC-3): 3.45 µM | GI50 (EJ): > 10 µM | GI50 at 72 h [11]: > 10 µM | GI50 (J82): 5.78 µM | GI50 (T-24): 8.98 µM | GI50 (A498): > 10 µM | AUC(0-t) at 24 h [12]: 13.4 ng·h/mL | AUC(0-inf) [13]: 1390 ng·h/mL | MRT last [14]: 13.4 min | half-life [15]: 48 min | half-life [16]: 367 min | Cmax [17]: 13600 ng/mL
